Data published in ChEMBL document CHEMBL1152672, “Side chain azasteroids and thiasteroids as sterol methyltransferase inhibitors in ergosterol biosynthesis” (2009).
Converted amounts (≈) assume the structure as drawn.

Legend:
[1] = biological target: T1, Sterol 24-C-methyltransferase (Yarrowia lipolytica) (UniProt Q6C2D9); assay: Inhibition of Yarrowia lipolytica 24-SMT assessed as cholesta-7,24-dien-3-trimethylsilyl derivative at 0.06 ug/mL after 48 hrs by GC-MS analysis relative to untreated control; design: scale not given: the % may be the effect or the level left
T1 sequence (whole entry): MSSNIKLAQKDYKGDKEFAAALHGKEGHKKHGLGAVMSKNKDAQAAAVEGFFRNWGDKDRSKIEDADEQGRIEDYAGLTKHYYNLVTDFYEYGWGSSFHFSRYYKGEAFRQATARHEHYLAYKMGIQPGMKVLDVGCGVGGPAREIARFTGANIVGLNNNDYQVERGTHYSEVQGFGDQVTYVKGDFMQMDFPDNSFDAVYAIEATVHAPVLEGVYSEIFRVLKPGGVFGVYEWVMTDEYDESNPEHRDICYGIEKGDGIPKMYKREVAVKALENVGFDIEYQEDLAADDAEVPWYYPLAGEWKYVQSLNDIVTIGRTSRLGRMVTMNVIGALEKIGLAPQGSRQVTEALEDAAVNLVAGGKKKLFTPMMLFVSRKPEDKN
In short: (§1)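 Whole-cell sterol profiling. Y. lipolytica at 50,000 CFU/mL was exposed to compounds added from ethanol for 48 ± 2 h at 28 °C, and the MIC/2 and/or MIC/4 wells were used. Cells were pelleted and PBS-washed, then saponified in 1 M NaOH at 70 °C for 1 h. Sterols were extracted into TBME with a cholesterol internal standard and silylated to TMS ethers. GC-MS full scan, with each sterol given as % of total integrated quantifier-ion area.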

[2] = biological target: T1, Sterol 24-C-methyltransferase (Yarrowia lipolytica); assay: Inhibition of Yarrowia lipolytica 24-SMT assessed as 5-dehydroepisterol-3-trimethylsilyl derivative at 0.06 ug/mL after 48 hrs by GC-MS analysis relative to untreated control; design: scale not given: the % may be the effect or the level left; in short: as §1
[3] = biological target: T1, Sterol 24-C-methyltransferase (Yarrowia lipolytica); assay: Inhibition of Yarrowia lipolytica 24-SMT assessed as dehydroergosterol-3-trimethylsilyl derivative at 0.06 ug/mL after 48 hrs by GC-MS analysis relative to untreated control; design: scale not given: the % may be the effect or the level left; in short: as §1
[4] = biological target: T1, Sterol 24-C-methyltransferase (Yarrowia lipolytica); assay: Inhibition of Yarrowia lipolytica 24-SMT assessed as cholesta-5,7,24-trien-3-trimethylsilyl derivative at 0.06 ug/mL after 48 hrs by GC-MS analysis relative to untreated control; design: scale not given: the % may be the effect or the level left; in short: as §1
[5] = test system: Yarrowia lipolytica; assay: Antimicrobial activity against Yarrowia lipolytica after 48 hrs; assay type: functional
In short: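 Broth dilution MIC per DIN 58940-84. Log-phase Y. lipolytica in yeast extract/peptone/glucose medium, counted against a 0.5 McFarland standard (A570) and seeded at 50,000 CFU/mL in 2 mL wells. Compounds added from ethanol; final concentrations 2 to 0.06125 µg/mL unless otherwise stated. Plates incubated 48 ± 2 h at 28 °C. MIC is the lowest concentration with no visible growth.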

[6] = biological target: T1, Sterol 24-C-methyltransferase (Yarrowia lipolytica); assay: Inhibition of Yarrowia lipolytica 24-SMT assessed as cholesta-7,24-dien-3-trimethylsilyl derivative at 0.2 ug/mL after 48 hrs by GC-MS analysis relative to untreated control; design: scale not given: the % may be the effect or the level left; in short: as §1
[7] = biological target: T1, Sterol 24-C-methyltransferase (Yarrowia lipolytica); assay: Inhibition of Yarrowia lipolytica 24-SMT assessed as cholesta-5,7,24-trien-3-trimethylsilyl derivative at 0.2 ug/mL after 48 hrs by GC-MS analysis relative to untreated control; design: scale not given: the % may be the effect or the level left; in short: as §1
[8] = biological target: T1, Sterol 24-C-methyltransferase (Yarrowia lipolytica); assay: Inhibition of Yarrowia lipolytica 24-SMT assessed as dehydroergosterol-3-trimethylsilyl derivative at 0.2 ug/mL after 48 hrs by GC-MS analysis relative to untreated control; design: scale not given: the % may be the effect or the level left; in short: as §1
[9] = biological target: T1, Sterol 24-C-methyltransferase (Yarrowia lipolytica); assay: Inhibition of Yarrowia lipolytica 24-SMT assessed as 5-dehydroepisterol-3-trimethylsilyl derivative at 0.2 ug/mL after 48 hrs by GC-MS analysis relative to untreated control; design: scale not given: the % may be the effect or the level left; in short: as §1
[10] = biological target: T1, Sterol 24-C-methyltransferase (Yarrowia lipolytica); assay: Inhibition of Yarrowia lipolytica 24-SMT assessed as lanosterol-3-trimethylsilyl derivative at 0.2 ug/mL after 48 hrs by GC-MS analysis relative to untreated control; design: scale not given: the % may be the effect or the level left; in short: as §1
[11] = biological target: T1, Sterol 24-C-methyltransferase (Yarrowia lipolytica); assay: Inhibition of Yarrowia lipolytica 24-SMT assessed as zymosterol-3-trimethylsilyl derivative level at 0.2 ug/mL after 48 hrs by GC-MS analysis relative to untreated control; design: scale not given: the % may be the effect or the level left; in short: as §1
[12] = biological target: T1, Sterol 24-C-methyltransferase (Yarrowia lipolytica); assay: Inhibition of Yarrowia lipolytica 24-SMT assessed as zymosterol-3-trimethylsilyl derivative level at 0.06 ug/mL after 48 hrs by GC-MS analysis relative to untreated control; design: scale not given: the % may be the effect or the level left; in short: as §1
[13] = biological target: T1, Sterol 24-C-methyltransferase (Yarrowia lipolytica); assay: Inhibition of Yarrowia lipolytica 24-sterol C-methyltransferase assessed as ergosterol-3-trimethylsilyl derivative level at 0.06 ug/mL after 48 hrs by GC-MS analysis relative to untreated control; design: scale not given: the % may be the effect or the level left; in short: as §1
[14] = biological target: T1, Sterol 24-C-methyltransferase (Yarrowia lipolytica); assay: Inhibition of Yarrowia lipolytica 24-SMT assessed as 5-dehydroepisterol-3-trimethylsilyl derivative at 1 ug/mL after 48 hrs by GC-MS analysis relative to untreated control; design: scale not given: the % may be the effect or the level left; in short: as §1
[15] = biological target: T1, Sterol 24-C-methyltransferase (Yarrowia lipolytica); assay: Inhibition of Yarrowia lipolytica 24-SMT assessed as cholesta-7,24-dien-3-trimethylsilyl derivative at 1 ug/mL after 48 hrs by GC-MS analysis relative to untreated control; design: scale not given: the % may be the effect or the level left; in short: as §1
[16] = biological target: T1, Sterol 24-C-methyltransferase (Yarrowia lipolytica); assay: Inhibition of Yarrowia lipolytica 24-SMT assessed as dehydroergosterol-3-trimethylsilyl derivative at 1 ug/mL after 48 hrs by GC-MS analysis relative to untreated control; design: scale not given: the % may be the effect or the level left; in short: as §1
[17] = biological target: T1, Sterol 24-C-methyltransferase (Yarrowia lipolytica); assay: Inhibition of Yarrowia lipolytica 24-sterol C-methyltransferase assessed as cholesta-5,7,24-trien-3-trimethylsilyl derivative at 1 ug/mL after 48 hrs by GC-MS analysis relative to untreated control; design: scale not given: the % may be the effect or the level left; in short: as §1
[18] = biological target: T1, Sterol 24-C-methyltransferase (Yarrowia lipolytica); assay: Inhibition of Yarrowia lipolytica 24-SMT assessed as lanosterol-3-trimethylsilyl derivative at 0.06 ug/mL after 48 hrs by GC-MS analysis relative to untreated control; design: scale not given: the % may be the effect or the level left; in short: as §1
[19] = biological target: T1, Sterol 24-C-methyltransferase (Yarrowia lipolytica); assay: Inhibition of Yarrowia lipolytica 24-SMT assessed as ergosterol-3-trimethylsilyl derivative level at 0.2 ug/mL after 48 hrs by GC-MS analysis relative to untreated control; design: scale not given: the % may be the effect or the level left; in short: as §1
[20] = biological target: T1, Sterol 24-C-methyltransferase (Yarrowia lipolytica); assay: Inhibition of Yarrowia lipolytica 24-SMT assessed as cholesta-5,7,24-trien-3-trimethylsilyl derivative at 0.1 ug/mL after 48 hrs by GC-MS analysis relative to untreated control; design: scale not given: the % may be the effect or the level left; in short: as §1
[21] = biological target: T1, Sterol 24-C-methyltransferase (Yarrowia lipolytica); assay: Inhibition of Yarrowia lipolytica 24-SMT assessed as zymosterol-3-trimethylsilyl derivative level at 0.1 ug/mL after 48 hrs by GC-MS analysis relative to untreated control; design: scale not given: the % may be the effect or the level left; in short: as §1
[22] = biological target: T1, Sterol 24-C-methyltransferase (Yarrowia lipolytica); assay: Inhibition of Yarrowia lipolytica 24-SMT assessed as dehydroergosterol-3-trimethylsilyl derivative at 0.1 ug/mL after 48 hrs by GC-MS analysis relative to untreated control; design: scale not given: the % may be the effect or the level left; in short: as §1
[23] = biological target: T1, Sterol 24-C-methyltransferase (Yarrowia lipolytica); assay: Inhibition of Yarrowia lipolytica 24-SMT assessed as 5-dehydroepisterol-3-trimethylsilyl derivative at 0.1 ug/mL after 48 hrs by GC-MS analysis relative to untreated control; design: scale not given: the % may be the effect or the level left; in short: as §1
[24] = biological target: T1, Sterol 24-C-methyltransferase (Yarrowia lipolytica); assay: Inhibition of Yarrowia lipolytica 24-SMT assessed as cholesta-7,24-dien-3-trimethylsilyl derivative at 2 ug/mL after 48 hrs by GC-MS analysis relative to untreated control; design: scale not given: the % may be the effect or the level left; in short: as §1
[25] = biological target: T1, Sterol 24-C-methyltransferase (Yarrowia lipolytica); assay: Inhibition of Yarrowia lipolytica 24-SMT assessed as dehydroergosterol-3-trimethylsilyl derivative at 2 ug/mL after 48 hrs by GC-MS analysis relative to untreated control; design: scale not given: the % may be the effect or the level left; in short: as §1
[26] = biological target: T1, Sterol 24-C-methyltransferase (Yarrowia lipolytica); assay: Inhibition of Yarrowia lipolytica 24-SMT assessed as 5-dehydroepisterol-3-trimethylsilyl derivative at 2 ug/mL after 48 hrs by GC-MS analysis relative to untreated control; design: scale not given: the % may be the effect or the level left; in short: as §1
[27] = biological target: T1, Sterol 24-C-methyltransferase (Yarrowia lipolytica); assay: Inhibition of Yarrowia lipolytica 24-SMT assessed as cholesta-5,7,24-trien-3-trimethylsilyl derivative at 2 ug/mL after 48 hrs by GC-MS analysis relative to untreated control; design: scale not given: the % may be the effect or the level left; in short: as §1

Activity [2] | Activity [3] | Activity [4] | MIC [5] | Activity [6] | Activity [7] | Activity [8] | Activity [9] | Activity [13] | SMILES | further results
4.7% | 42.4% | 47.9% | 0.25 µg/mL (≈ 0.645 µM) | – | – | – | – | – | CCCCNC[C@@H](C)[C@H]1CC[C@H]2C3=CC[C@H]4C[C@@H](O)CC[C@]4(C)[C@H]3CC[C@]12C | Activity [1]: 5%
– | – | – | 0.5 µg/mL (≈ 1.24 µM) | 5.6% | 48.2% | 37.4% | 4.2% | – | CCCCN(C)C[C@@H](C)[C@H]1CC[C@H]2C3=CC[C@H]4C[C@@H](O)CC[C@]4(C)[C@H]3CC[C@]12C | Activity [10]: 0.4%; Activity [11]: 4.2%
3.8% | 68.9% | 20.4% | 0.25 µg/mL (≈ 0.622 µM) | – | – | – | – | 4.9% | CCCCCNC[C@@H](C)[C@H]1CC[C@H]2C3=CC[C@H]4C[C@@H](O)CC[C@]4(C)[C@H]3CC[C@]12C | Activity [1]: 1.6%; Activity [12]: 0.4%
– | – | – | > 2 µg/mL | – | – | – | – | – | C[C@H](CNCCN(C)C)[C@H]1CC[C@H]2C3=CC[C@H]4C[C@@H](O)CC[C@]4(C)[C@H]3CC[C@]12C | Activity [14]: 3.1%; Activity [15]: 4.5%; Activity [16]: 24.3%; Activity [17]: 68%
1.8% | 67.9% | 18.3% | 0.5 µg/mL | – | – | – | – | 11.8% | C[C@H](/C=C/c1cc[n+](C)cc1)[C@H]1CCC2C3=CCC4C[C@@H](O)CC[C@]4(C)C3CC[C@@]21C.[I-] (some centres not stated) | Activity [18]: 0.2%
0.7% | 82.1% | 2.2% | 1 µg/mL | 4.3% | 83.4% | 7% | 1% | 15% | C[C@H](/C=C/c1cccc[n+]1C)[C@H]1CC[C@H]2C3=CCC4C[C@@H](O)CC[C@]4(C)[C@H]3CC[C@]12C.[I-] (some centres not stated) | Activity [19]: 4.1%; Activity [10]: 0.3%
– | – | – | 0.25 µg/mL (≈ 0.669 µM) | – | – | – | – | – | CCCNC[C@@H](C)[C@H]1CC[C@H]2C3=CC[C@H]4C[C@@H](O)CC[C@]4(C)[C@H]3CC[C@]12C | Activity [20]: 48.5%; Activity [21]: 0.5%; Activity [22]: 47.3%; Activity [23]: 3.7%
– | – | – | > 2 µg/mL | – | – | – | – | – | CCCC[S+](C)C[C@@H](C)[C@H]1CC[C@H]2C3=CC[C@H]4C[C@@H](O)CC[C@]4(C)[C@H]3CC[C@]12C.[I-] (mixture of isomers) | Activity [24]: 3.5%; Activity [25]: 7.8%; Activity [26]: 1%; Activity [27]: 87.5%
– | – | – | 2 µg/mL (≈ 5.56 µM) | 3.6% | 25.5% | 64.7% | 2.8% | – | CCNC[C@@H](C)[C@H]1CC[C@H]2C3=CC[C@H]4C[C@@H](O)CC[C@]4(C)[C@H]3CC[C@]12C | Activity [19]: 3.4%
